From PubChem BioAssay come the findings set out here.

The nature of assay [1]: inhibitors of TNFa-induced NFkB p65 translocation, primary screen, imaging, HUVEC, MLSMR starter and 10KST1 sets (AID 438).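 Also: compound added about 3h40 before a 20 min TNFalpha stimulation.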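 As to inhibition: signal is the nuclear over cytoplasmic p65 intensity ratio per well.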 The settings on record: HUVEC TNFa-induced p65 nuclear translocation; cell count: measured here: nuclei count (cytotoxicity indicator), at 2.08 µM; inhibition: at 2 µM, stronger effect = higher value, 0% TNFa-plus-vehicle, 100% no-TNFa wells.
A short description of assay [2]: reduction of polyQ htt aggregates in cells – imaging, exon1htt(103Q)mCFP cells, high-content imaging, primary screen (AID 483;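 active = visual image review flags a hit and inhibition of aggregation exceeds 20%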;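 also: compound exposure lasted 3 days before fixation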;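 as to nuclei count: percent of the per-plate median nuclei count of sample wells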). The settings on record: exon1htt(103Q)mCFP cell line, aggregate imaging, at 2 µM; inhibition of aggregation: stronger effect = higher value; nuclei count: measured here: cell count, toxicity.
Assay [3] in a line: endothelial E-selectin expression blockers – imaging, HUVEC, immunofluorescence, MLSMR starter and 10KST1 sets, primary screen (AID 487;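 active = visually confirmed hit in the image check and inhibition above 20%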;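 as to inhibition: signal is fraction of cell area covered by stained E-selectin grains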;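 as to nuclei count: 100% = median nuclei count of all wells on the same plate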). The settings on record: HUVEC TNFalpha-induced E-selectin immunofluorescence imaging, at 2 µM; inhibition: stronger effect = higher value; nuclei count: measured here: cell number, toxicity.
Assay [4] deals with Voltage-gated potassium channel subunit beta-2 (Rattus norvegicus) (UniProt P62483). Put plainly: inhibitors of rat Kvbeta2 reductase activity – biochemical, NADPH fluorescence, primary screen (AID 622;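 active = fluorescence slope higher than the sample average by over 3 SD, cut at about -0.22 in these data, passing the limit was not always enough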;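 also: slope of raw intensity against log time taken from 70 to 1610 s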). To be noted: recombinant KvBeta, 4-cyanobenzaldehyde reduction, at 10 µM, stronger effect = higher value.
Sequence of Voltage-gated potassium channel subunit beta-2 (Rattus norvegicus) (P62483 whole entry, looked up): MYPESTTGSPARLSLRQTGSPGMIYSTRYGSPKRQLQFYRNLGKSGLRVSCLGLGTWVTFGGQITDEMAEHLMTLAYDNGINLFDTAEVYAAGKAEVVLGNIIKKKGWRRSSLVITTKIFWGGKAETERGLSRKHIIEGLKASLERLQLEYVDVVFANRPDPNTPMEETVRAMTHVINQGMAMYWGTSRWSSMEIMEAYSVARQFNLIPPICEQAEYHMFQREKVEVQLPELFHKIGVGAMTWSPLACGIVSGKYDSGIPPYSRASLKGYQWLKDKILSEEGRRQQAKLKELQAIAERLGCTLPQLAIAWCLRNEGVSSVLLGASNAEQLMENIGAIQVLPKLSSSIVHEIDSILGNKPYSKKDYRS
Assay [5] shares this target. Put plainly: enhancers of rat Kvbeta2 NADPH turnover – biochemical, NADPH fluorescence, primary screen (AID 623;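 active = NADPH fluorescence slope more negative than the mean of all samples by about 3 SD, 99.7% confidence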;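 also: fluorescence intensity change per second fitted from 20 to 320 s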). The settings on record: Recombinant KvBeta, NADPH fluorescence decrease slope, 10 min; at 10 µM; stronger effect = lower value.
Assay [6] deals with Muscarinic acetylcholine receptor M4 (Homo sapiens) (UniProt P08173). Put plainly: M4-linked GIRK flux change, two-sided – cell-based, HEK293 M4/GIRK, thallium flux, BTC-AM, M4 allosteric agonist project, primary screen (AID 625;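 active = fluorescence slope after compound addition differing from the mean of all tested samples at 99.7% confidence, mostly higher but some lower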;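 also: thallium influx through GIRK channels coupled to M4 in HEK293 cells with BTC-AM dye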). To be noted: at 10 µM, actives lie on both sides. The method, boiled down:
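System: HEK293 cells with M4 receptor and GIRK channels | Incubation: Cells overnight at 37 °C, BTC-AM loading 1 h, reads 2 min total | Technique: Kinetic BTC-AM fluorescence sampled at 1 Hz, 10 s pre-addition baseline | Measure: Post-addition slope, 15–24 s, of baseline-normalized fluorescence | Control set: Carbachol positive, DMSO negative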

Assay [7] is described as follows: blockers of RIG-like receptor reporter activation – cell-based, Sendai virus stimulus, luciferase, 10K MLSCN set, TLR/RLR signaling modifier project, primary screen (AID 602276;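 active = inhibition at or above 50% at 10 µM; inactive = inhibition below 50%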;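 also: firefly luciferase from ISG56 promoter only with Renilla not read in this screen; 0% = Sendai virus plus DMSO and 100% = medium plus DMSO without virus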). To be noted: HEK293 RL24 IRF3 luciferase reporter, at 10 µM, stronger effect = higher value.
The nature of assay [8]: TLR3 IRF3 reporter activation blockers – cell-based, poly I:C stimulus, luciferase, 10K MLSCN set, primary screen (AID 602277;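 active = inhibition of the reporter signal at or above 50%; inactive = inhibition below 50%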). The settings on record: HEK293-TLR3 RL24 IRF3 luciferase reporter, at 10 µM, stronger effect = higher value.
For assay [9], the target named is Alpha-2C adrenergic receptor (Homo sapiens) (UniProt P18825). Put plainly: compounds altering alpha2C-coupled GIRK flux – cell-based, HEK293 alpha2C/GIRK1/2, thallium flux, primary screen (AID 624;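 active = fluorescence slope after compound addition differing from the mean of all screened samples at 99.7% confidence, in either direction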;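 also: slope of fluorescence ratio to pre-addition baseline per second over 15 to 24 s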). The settings on record: thallium flux BTC fluorescence, at 10 µM, actives lie on both sides.
Sequence of Alpha-2C adrenergic receptor (Homo sapiens) (P18825 whole entry, looked up): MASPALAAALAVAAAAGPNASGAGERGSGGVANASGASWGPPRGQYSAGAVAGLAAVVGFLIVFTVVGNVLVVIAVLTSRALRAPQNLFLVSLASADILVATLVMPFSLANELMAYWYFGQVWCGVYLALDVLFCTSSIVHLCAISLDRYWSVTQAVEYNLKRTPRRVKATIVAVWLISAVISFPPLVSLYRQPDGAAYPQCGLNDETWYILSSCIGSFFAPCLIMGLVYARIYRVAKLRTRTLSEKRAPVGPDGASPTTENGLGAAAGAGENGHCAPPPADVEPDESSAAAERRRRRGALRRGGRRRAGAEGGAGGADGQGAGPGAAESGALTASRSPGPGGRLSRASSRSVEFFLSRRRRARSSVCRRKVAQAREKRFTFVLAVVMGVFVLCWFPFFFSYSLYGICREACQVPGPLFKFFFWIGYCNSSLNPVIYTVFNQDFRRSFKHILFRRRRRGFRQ
Assay [10] is described as follows: inhibitors of larval lipid processing in zebrafish, primary screen, whole organism, PED6 fluorescence, gall bladder and intestine (AID 686;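 active = a full or partial loss of lipid-probe fluorescence in the fish gall bladder, intestine or both, judged by eye; inactive = no fluorescence loss, or compound toxic to the fish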;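 also: larvae 5 to 7 days old with five fish per well; signal comes from phospholipase A2 cleavage of quenched PED6 carried via bile; overnight exposure to compound and PED6 before scoring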). To be noted: Zebrafish larvae PED6 lipid processing, fluorescence scoring; screened at 20 µM (by protocol). The method, boiled down: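 Test system – live zebrafish larvae aged 5-7 days, whole organism · Buffer or medium – E3 fish medium · Reagent – quenched phospholipase substrate PED6, 100 nM final, ingested by larvae · Doses – 20 µM single dose · Incubation – overnight compound and PED6 incubation · Technique – visual fluorescence microscopy scoring of gall bladder, gut · Read-out basis – visual per-well fluorescence inhibition score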

The term inhibition denotes the change of the read-out against control, counted positive when it falls.

The structures appear in SMILES notation. Active and inactive are the calls of the source.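 The calls were made as follows, unless noted: active = inhibition above 20% together with a positive visual image hit; inconclusive = visual image hit but inhibition not above 20%; inactive = no visual image hit.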

Sequence of Muscarinic acetylcholine receptor M4 (Homo sapiens) (P08173 whole entry, looked up): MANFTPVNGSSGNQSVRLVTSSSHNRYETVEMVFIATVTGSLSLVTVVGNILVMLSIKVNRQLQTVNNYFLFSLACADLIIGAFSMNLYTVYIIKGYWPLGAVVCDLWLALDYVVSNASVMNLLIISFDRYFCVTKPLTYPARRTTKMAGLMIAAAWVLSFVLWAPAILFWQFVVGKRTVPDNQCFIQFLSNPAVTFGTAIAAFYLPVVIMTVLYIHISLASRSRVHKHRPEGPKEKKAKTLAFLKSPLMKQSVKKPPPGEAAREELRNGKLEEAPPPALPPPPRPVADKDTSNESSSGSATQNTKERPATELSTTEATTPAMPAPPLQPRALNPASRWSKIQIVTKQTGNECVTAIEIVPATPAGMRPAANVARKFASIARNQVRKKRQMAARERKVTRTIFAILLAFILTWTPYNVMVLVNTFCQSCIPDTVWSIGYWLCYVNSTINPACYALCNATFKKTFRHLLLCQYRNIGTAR

With `CCc1cc2c(NCCC(=O)O)nc(C)nc2s1`, in assay [1], the cell count was 222. Also, the inhibition was -13.7% (inactive) in assay [1], -7.8% (inactive) in [3], 2.05% (inactive) in assay [7] and 15.1% (inactive) in [8]. The inhibition of aggregation in [2] is 13.8% (inactive). The nuclei count was 79% in assay [2] and 104% in [3]. Also, the fluorescence slope was -0.575 (inactive) in assay [4] and 0.00598 (inactive) in assay [6]. For the same compound, the NADPH fluorescence slope in assay [5] is -4e-05 (inactive).

Turning to `COc1ccc(OCCCC(=O)Nc2ccc3c(c2)OCCO3)cc1`, the cell count in assay [1] was determined as 467. The inhibition in assay [1] is 10.1% (inactive); in [3] it was -237% (inactive); in [7], -5.01% (inactive); in [8], -17.3% (inactive). The inhibition of aggregation in assay [2] was -6.5% (inactive). The nuclei count in assay [2] turned out to be 104%; in [3] it was 140%. Further, the fluorescence slope is -0.299 (inactive) in [4] and 0.00647 (inactive) in [6]. Also, the NADPH fluorescence slope in assay [5] is -2.2e-05 (inactive).

As to `O=C1CCC(C(=O)N(Cc2ccco2)C2(C(=O)NC3CCCC3)CCCCC2)N1` (stereo unspecified), the cell count in [1] turned out to be 428. Further, the inhibition in [1] is -6.8% (inactive); in assay [3] it was -39.9% (inactive); in [7] it was 5.55% (inactive); in assay [8], 13.4% (inactive). In assay [2], the inhibition of aggregation was -16.4% (inactive). The nuclei count in [2] came out at 116%; in [3] it was 139%. Moreover, in assay [4], the fluorescence slope was -0.428 (inactive). Further, the NADPH fluorescence slope in assay [5] is 4.8e-06 (inactive). Further, the slope in assay [9] is 0.00488 (inactive). For the same compound, the call in assay [10] was inactive.

Take `CCn1c(SC)nc2c(c1=O)SC(C)C2` (stereo unspecified): in assay [1], the cell count turned out to be 570. Besides, the inhibition is -4.9% (inactive) in assay [1], -20.6% (inactive) in [3], 6.41% (inactive) in [7] and 15.1% (inactive) in assay [8]. The inhibition of aggregation in assay [2] was -5% (inactive). The values for the nuclei count in assay [2] and in assay [3] were 112% and 118%, respectively. The fluorescence slope is -0.432 (inactive) in assay [4] and 0.00648 (inactive) in assay [6]. Also, the NADPH fluorescence slope in [5] was -8.5e-05 (inactive).

For the compound `COc1cc(C(=O)OCc2cc3ccccc3[nH]c2=O)cc(OC)c1OC`, in [1], the cell count came to 833. In addition, the inhibition in assay [1] is -3.9% (inactive); in assay [3], -38.9% (inactive); in assay [7], 17.4% (inactive); in assay [8], 18.2% (inactive). Further, the inhibition of aggregation in assay [2] is -3.9% (inactive). Moreover, the figures for the nuclei count in assay [2] and in assay [3] were 99.3% and 102%, respectively. The fluorescence slope in assay [4] was -0.356 (inactive). Also, in [5], the NADPH fluorescence slope was -4.1e-05 (inactive). Besides, the slope in assay [9] was 0.00585 (inactive). The result in [10] was inactive.

For the compound `CC(=O)C1=C(O)C(=O)N(Cc2ccco2)C1c1ccc(F)cc1` (stereo unspecified), the cell count in assay [1] is 381. Further, the inhibition in assay [1] was 4.3% (inactive); in assay [3], 21.9% (inactive); in [7], 2% (inactive); in [8], 0.393% (inactive). Besides, in assay [2], the inhibition of aggregation is -7.7% (inactive). Moreover, the results for the nuclei count in assay [2] and in assay [3] were 92.3% and 98%, respectively. The fluorescence slope was -0.576 (inactive) in assay [4] and 0.00555 (inactive) in assay [6]. Further, the NADPH fluorescence slope in assay [5] is 1e-05 (inactive).

`CCN(C(=O)Cc1c(C(=O)O)[nH]c2ccccc12)c1cc(OC)ccc1OC`: the cell count in [1] came to 439. Also, the inhibition is -5.2% (inactive) in [1], -36% (inactive) in assay [3], 13.8% (inactive) in assay [7] and 24.5% (inactive) in assay [8]. Moreover, the inhibition of aggregation in [2] was -10% (inactive). Besides, the results for the nuclei count in assay [2] and in [3] were 120% and 143%, respectively. Also, the fluorescence slope in assay [4] is -0.286 (inactive); in assay [6], 0.00689 (inactive). Besides, in assay [5], the NADPH fluorescence slope is -4e-05 (inactive).

For the compound `COc1cccc(C(=O)Nc2cc(NC(=O)c3ccco3)ccc2OC)c1`, the cell count in assay [1] was determined as 406. Further, the inhibition is 10.9% (inactive) in [1], 17.3% (inactive) in assay [3], 19.4% (inactive) in [7] and 4.19% (inactive) in assay [8]. The inhibition of aggregation in assay [2] is 24.4% (inactive). The nuclei count in [2] was determined as 88.1%; in assay [3] it was 98.6%. The fluorescence slope in assay [4] is -0.572 (inactive); in [6], 0.00583 (inactive). Further, in assay [5], the NADPH fluorescence slope is -3.4e-05 (inactive).

For `CCc1cc(C)cc(OCCNC(=O)c2ncn[nH]2)c1`, in assay [1], the cell count is 473. For the same compound, the inhibition in assay [1] was 3% (inactive); in assay [3], 31.1% (inactive); in assay [7], 12% (inactive); in assay [8], 18.1% (inactive). Besides, in assay [2], the inhibition of aggregation is 3.2% (inactive). In addition, the nuclei count was found to be 93.5% in [2] and 88.4% in assay [3]. In addition, the fluorescence slope in [4] is -0.592 (inactive); in [6] it was 0.00585 (inactive). Also, in [5], the NADPH fluorescence slope was -1.9e-06 (inactive).

For the compound `CCS(=O)(=O)c1nc2ccccc2n1CC(=O)N1CCCCC1`, in [1], the cell count was 507. Also, the inhibition in [1] is 9.7% (inactive); in assay [3], -32.9% (inactive); in assay [7] it was 17.6% (inactive); in assay [8], 27% (inactive). Also, the inhibition of aggregation in assay [2] is -6.2% (inactive). Further, the values for the nuclei count in assay [2] and in assay [3] were 89.2% and 99.3%, respectively. In addition, the fluorescence slope in assay [4] is -0.425 (inactive); in [6], 0.00578 (inactive). Further, the NADPH fluorescence slope in [5] is -2.1e-05 (inactive).

On to `CC(=O)c1ccc(Oc2cc(C)nc(-n3nc(C)cc3C)n2)cc1`, for which the cell count in assay [1] was found to be 468. The inhibition in assay [1] is -15.6% (inactive); in assay [3], -17.9% (inactive); in [7] it was -4.86% (inactive); in assay [8] it was 78.2% (active). Further, the inhibition of aggregation in assay [2] is -50.7% (inactive). In addition, the nuclei count in [2] amounted to 1.1%; in assay [3], 102%. Besides, the figures for the fluorescence slope in assay [4] and in assay [6] were -0.547 (inactive) and 0.00511 (inactive), respectively. In addition, the NADPH fluorescence slope in [5] is 1.9e-05 (inactive).

For `CCCn1c2c(c(O)c(C(=O)NC)c1=O)CCCC2`, the cell count in assay [1] amounted to 323. Besides, the inhibition is 3.4% (inactive) in assay [1], -40.9% (inactive) in assay [3], 26.6% (inactive) in assay [7] and 25.6% (inactive) in [8]. Moreover, in [2], the inhibition of aggregation is -3.3% (inactive). The nuclei count in assay [2] stood at 101%; in [3], 112%. Further, the results for the fluorescence slope in assay [4] and in [6] were -0.566 (inactive) and 0.00821 (inactive), respectively. Besides, the NADPH fluorescence slope in assay [5] was -6.4e-05 (inactive).

`CCN(C(=O)c1cc2cc3ccc(C)cc3nc2o1)c1ccc(OC)cc1`: in assay [1], the cell count was found to be 225. Moreover, the inhibition was -1.3% (inactive) in [1], -11% (inactive) in assay [3], -25.1% (inactive) in [7] and -79.8% (inactive) in [8]. Further, the inhibition of aggregation in [2] is 0.1% (inactive). Moreover, the values for the nuclei count in [2] and in assay [3] were 107% and 106%, respectively. The fluorescence slope was -0.431 (inactive) in assay [4] and 0.00704 (inactive) in assay [6]. Besides, the NADPH fluorescence slope in assay [5] is -1.6e-05 (inactive).

`C=CS(=O)(=O)c1ccc(Oc2ccc(S(=O)(=O)C=C)cc2)cc1`: the cell count in assay [1] turned out to be 378. For the same compound, the inhibition in [1] was 70.2% (active); in [3] it was 104% (active); in assay [7] it was 14.1% (inactive); in [8] it was 98.2% (active). Further, the inhibition of aggregation in [2] was -3.2% (inactive). Further, the nuclei count was 80.8% in assay [2] and 121% in [3]. For the same compound, the fluorescence slope is -0.5 (inactive) in assay [4] and 0.00487 (inactive) in assay [6]. Besides, the NADPH fluorescence slope in [5] was -2.6e-05 (inactive).
